Test results published in ChEMBL document CHEMBL1154067, “Antiviral and cytotoxic activities of aminoarylazo compounds and aryltriazene derivatives” (Bioorg Med Chem, 2009).
pEC50: −log10 of the molar value. The source made the active and inactive calls. How the calls were made is not given here.

Tested on: Coxsackievirus B2
Assay: Antiviral activity against Coxsackie virus type B2 virus infected in african green monkey Vero-76 cells after 3 days by plaque reduction assay
Format: functional, organism-based
Conditions: Enterovirus B, Vero 76, 72 h
Outline: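 Vero 76 cells seeded at 2 × 10^5 cells/well, grown overnight to confluence at 37 °C in 5% CO2, then infected at 50–100 PFU/well. Unadsorbed virus removed. Overlay of DMEM with 1% inactivated FCS and 0.75% methylcellulose, with or without serial compound dilutions. After 3 days at 37 °C, fixed and stained with crystal violet in PBS/50% ethanol; plaques counted. EC50 is the concentration reducing plaque number by 50%.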

| SMILES | pEC50 |
| --- | --- |
| c1ccc(/N=N/N2CCN(c3ncccn3)CC2)cc1 | 5.00 |
| CN1CCN(/N=N/c2ccccc2)CC1 | 4.85 |
| Clc1ccc(/N=N/N2CCCC2)cc1Cl | < 4.24 |
| Clc1ccc(/N=N/N2CCCCC2)cc1 | < 4.00 |
| c1ccc(/N=N/N2CCCC2)cc1 | < 4.00 |
| Clc1ccc(/N=N/N2CCCC2)cc1 | < 4.00 |
| FC(F)(F)c1cccc(/N=N/N2CCCC2)c1 | < 4.00 |
| Clc1cccc(/N=N/N2CCCCC2)c1 | < 4.00 |
| Clc1cccc(/N=N/N2CCCC2)c1 | < 4.00 |
| COc1ccc(/N=N/N2CCCC2)cc1 | < 4.05 |

Tested on: not listed separately
Assay: Cytotoxicity against hamster BHK21 cells assessed as reduction in cell viability after 48 to 96 hrs by MTT assay
Format: cell-based, Mesocricetus auratus, BHK-21
Conditions: bhk-21
Outline: (§1)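 Mock-infected cells in maintenance medium, MDBK at 6 × 10^5 and BHK at 1 × 10^6 cells/mL initial density, with or without serial compound dilutions. Run in parallel with antiviral assays. Viability by MTT after 48–96 h at 37 °C, 5% CO2. CC50 = concentration reducing viability 50%.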

| SMILES | CC50 [µM] |
| --- | --- |
| c1ccc(/N=N/N2CCN(c3ncccn3)CC2)cc1 | > 100 |
| CN1CCN(/N=N/c2ccccc2)CC1 | 70 |
| Clc1ccc(/N=N/N2CCCC2)cc1Cl | 50 |
| Clc1ccc(/N=N/N2CCCCC2)cc1 | > 100 |
| c1ccc(/N=N/N2CCCC2)cc1 | ≥ 100 |
| Clc1ccc(/N=N/N2CCCC2)cc1 | > 100 |
| FC(F)(F)c1cccc(/N=N/N2CCCC2)c1 | > 100 |
| c1ccc(N=NNc2ccccc2)cc1 | > 100 |
| Clc1cccc(/N=N/N2CCCCC2)c1 | > 100 |
| Clc1cccc(/N=N/N2CCCC2)c1 | > 100 |
| COc1ccc(/N=N/N2CCCC2)cc1 | ≥ 100 |

Tested on: Vesicular stomatitis virus
Assay: Antiviral activity against Vesicular stomatitis virus after 2 days by plaque reduction assay
Format: functional, organism-based
Conditions: not given

| SMILES | Activity |
| --- | --- |
| c1ccc(/N=N/N2CCN(c3ncccn3)CC2)cc1 | inactive |
| CN1CCN(/N=N/c2ccccc2)CC1 | inactive |
| Clc1ccc(/N=N/N2CCCC2)cc1Cl | inactive |
| Clc1ccc(/N=N/N2CCCCC2)cc1 | inactive |
| c1ccc(/N=N/N2CCCC2)cc1 | inactive |
| Clc1ccc(/N=N/N2CCCC2)cc1 | inactive |
| FC(F)(F)c1cccc(/N=N/N2CCCC2)c1 | inactive |
| Clc1cccc(/N=N/N2CCCCC2)c1 | inactive |
| Clc1cccc(/N=N/N2CCCC2)c1 | inactive |
| COc1ccc(/N=N/N2CCCC2)cc1 | inactive |

Tested on: Yellow fever virus
Assay: Antiviral activity against Yellow fever virus infected in BHK-21 cells assessed as inhibition of virus-induced cytopathicity after 3 to 4 days by MTT assay
Format: functional, organism-based
Conditions: not given

| SMILES | pEC50 |
| --- | --- |
| c1ccc(/N=N/N2CCN(c3ncccn3)CC2)cc1 | < 4.00 |
| CN1CCN(/N=N/c2ccccc2)CC1 | < 4.15 |
| Clc1ccc(/N=N/N2CCCC2)cc1Cl | < 4.30 |
| Clc1ccc(/N=N/N2CCCCC2)cc1 | < 4.00 |
| c1ccc(/N=N/N2CCCC2)cc1 | < 4.00 |
| Clc1ccc(/N=N/N2CCCC2)cc1 | < 4.00 |
| FC(F)(F)c1cccc(/N=N/N2CCCC2)c1 | < 4.00 |
| Clc1cccc(/N=N/N2CCCCC2)c1 | < 4.00 |
| Clc1cccc(/N=N/N2CCCC2)c1 | < 4.00 |
| COc1ccc(/N=N/N2CCCC2)cc1 | < 4.00 |

Tested on: Human immunodeficiency virus 1
Assay: Antiviral activity against HIV1 infected in human MT4 cells assessed as inhibition of virus-induced cytopathicity after 4 days by MTT assay
Format: functional, organism-based
Conditions: not given

| SMILES | inhibition |
| --- | --- |
| c1ccc(/N=N/N2CCN(c3ncccn3)CC2)cc1 | inactive |
| CN1CCN(/N=N/c2ccccc2)CC1 | inactive |
| Clc1ccc(/N=N/N2CCCC2)cc1Cl | inactive |
| Clc1ccc(/N=N/N2CCCCC2)cc1 | inactive |
| c1ccc(/N=N/N2CCCC2)cc1 | inactive |
| Clc1ccc(/N=N/N2CCCC2)cc1 | inactive |
| FC(F)(F)c1cccc(/N=N/N2CCCC2)c1 | inactive |
| Clc1cccc(/N=N/N2CCCCC2)c1 | inactive |
| Clc1cccc(/N=N/N2CCCC2)c1 | inactive |
| COc1ccc(/N=N/N2CCCC2)cc1 | inactive |

Tested on: Poliovirus 1
Assay: Antiviral activity against Human poliovirus 1 strain Sabin after 2 days by plaque reduction assay
Format: functional
Conditions: Enterovirus C, 48 h

| SMILES | pEC50 |
| --- | --- |
| c1ccc(/N=N/N2CCN(c3ncccn3)CC2)cc1 | < 4.19 |
| CN1CCN(/N=N/c2ccccc2)CC1 | < 4.35 |
| Clc1ccc(/N=N/N2CCCC2)cc1Cl | 4.60 |
| Clc1ccc(/N=N/N2CCCCC2)cc1 | < 4.00 |
| c1ccc(/N=N/N2CCCC2)cc1 | < 4.00 |
| Clc1ccc(/N=N/N2CCCC2)cc1 | 4.38 |
| FC(F)(F)c1cccc(/N=N/N2CCCC2)c1 | < 4.00 |
| Clc1cccc(/N=N/N2CCCCC2)c1 | < 4.00 |
| Clc1cccc(/N=N/N2CCCC2)c1 | ≤ 4.00 |
| COc1ccc(/N=N/N2CCCC2)cc1 | < 4.05 |

Tested on: Mammalian orthoreovirus 1
Assay: Antiviral activity against Reovirus-1 infected in BHK-21 cells assessed as inhibition of virus-induced cytopathicity after 3 to 4 days by MTT assay
Format: functional, organism-based
Conditions: Mammalian orthoreovirus 1, BHK-21
Outline: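 BHK-21 cells seeded at 5 × 10^4 cells/well, grown overnight to confluent monolayers at 37 °C in 5% CO2, then infected at m.o.i. 0.01 in serum-free medium. One hour later, MEM Earle's with 1% final inactivated FCS added, with or without serial compound dilutions. Viability read by MTT after 3–4 days at 37 °C. EC50 is the concentration giving 50% protection from cytopathogenicity.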

| SMILES | pEC50 |
| --- | --- |
| c1ccc(/N=N/N2CCN(c3ncccn3)CC2)cc1 | < 4.00 |
| CN1CCN(/N=N/c2ccccc2)CC1 | < 4.15 |
| Clc1ccc(/N=N/N2CCCC2)cc1Cl | < 4.30 |
| Clc1ccc(/N=N/N2CCCCC2)cc1 | < 4.00 |
| c1ccc(/N=N/N2CCCC2)cc1 | < 4.00 |
| Clc1ccc(/N=N/N2CCCC2)cc1 | < 4.00 |
| FC(F)(F)c1cccc(/N=N/N2CCCC2)c1 | < 4.00 |
| Clc1cccc(/N=N/N2CCCCC2)c1 | < 4.00 |
| Clc1cccc(/N=N/N2CCCC2)c1 | < 4.00 |
| COc1ccc(/N=N/N2CCCC2)cc1 | < 4.00 |

Tested on: Vero
Assay: Cytotoxicity against african green monkey Vero 76 cells by crystal violet staining
Format: cell-based
Conditions: chlorocebus sabaeus, vero
Outline: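 Mock-infected Vero 76 seeded at 4 × 10^5 cells/mL, run in parallel with plaque assays, with or without serial compound dilutions. Cell number of monolayers determined by crystal violet staining. CC50 = concentration reducing viable cell number 50%.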

| SMILES | CC50 [µM] |
| --- | --- |
| c1ccc(/N=N/N2CCN(c3ncccn3)CC2)cc1 | 65 |
| CN1CCN(/N=N/c2ccccc2)CC1 | 45 |
| Clc1ccc(/N=N/N2CCCC2)cc1Cl | 58 |
| Clc1ccc(/N=N/N2CCCCC2)cc1 | > 100 |
| c1ccc(/N=N/N2CCCC2)cc1 | > 100 |
| Clc1ccc(/N=N/N2CCCC2)cc1 | > 100 |
| FC(F)(F)c1cccc(/N=N/N2CCCC2)c1 | > 100 |
| c1ccc(N=NNc2ccccc2)cc1 | 90 |
| Clc1cccc(/N=N/N2CCCCC2)c1 | > 100 |
| Clc1cccc(/N=N/N2CCCC2)c1 | ≥ 100 |
| COc1ccc(/N=N/N2CCCC2)cc1 | 90 |

Tested on: Vaccinia virus
Assay: Antiviral activity against Vaccinia virus after 3 days by plaque reduction assay
Format: functional, organism-based
Conditions: Orthopoxvirus vaccinia

| SMILES | Activity |
| --- | --- |
| c1ccc(/N=N/N2CCN(c3ncccn3)CC2)cc1 | inactive |
| CN1CCN(/N=N/c2ccccc2)CC1 | inactive |
| Clc1ccc(/N=N/N2CCCC2)cc1Cl | inactive |
| Clc1ccc(/N=N/N2CCCCC2)cc1 | inactive |
| c1ccc(/N=N/N2CCCC2)cc1 | inactive |
| Clc1ccc(/N=N/N2CCCC2)cc1 | inactive |
| FC(F)(F)c1cccc(/N=N/N2CCCC2)c1 | inactive |
| Clc1cccc(/N=N/N2CCCCC2)c1 | inactive |
| Clc1cccc(/N=N/N2CCCC2)c1 | inactive |
| COc1ccc(/N=N/N2CCCC2)cc1 | inactive |

Tested on: Human alphaherpesvirus 1
Assay: Antiviral activity against HSV1 infected in Vero-76 cells after 3 days by plaque reduction assay
Format: functional, organism-based
Conditions: Human alphaherpesvirus 1, Vero 76, 72 h

| SMILES | pEC50 |
| --- | --- |
| c1ccc(/N=N/N2CCN(c3ncccn3)CC2)cc1 | < 4.19 |
| CN1CCN(/N=N/c2ccccc2)CC1 | < 4.35 |
| Clc1ccc(/N=N/N2CCCC2)cc1Cl | < 4.24 |
| Clc1ccc(/N=N/N2CCCCC2)cc1 | < 4.00 |
| c1ccc(/N=N/N2CCCC2)cc1 | < 4.00 |
| Clc1ccc(/N=N/N2CCCC2)cc1 | < 4.00 |
| FC(F)(F)c1cccc(/N=N/N2CCCC2)c1 | < 4.00 |
| Clc1cccc(/N=N/N2CCCCC2)c1 | < 4.00 |
| Clc1cccc(/N=N/N2CCCC2)c1 | < 4.00 |
| COc1ccc(/N=N/N2CCCC2)cc1 | < 4.05 |

Tested on: Respiratory syncytial virus
Assay: Antiviral activity against Respiratory syncytial virus A2 infected in Vero-76 cells after 5 days by plaque reduction assay
Format: functional, organism-based
Conditions: human respiratory syncytial virus, A2, Vero 76, 120 h

| SMILES | pEC50 |
| --- | --- |
| c1ccc(/N=N/N2CCN(c3ncccn3)CC2)cc1 | < 4.19 |
| CN1CCN(/N=N/c2ccccc2)CC1 | < 4.35 |
| Clc1ccc(/N=N/N2CCCC2)cc1Cl | 4.70 |
| Clc1ccc(/N=N/N2CCCCC2)cc1 | < 4.00 |
| c1ccc(/N=N/N2CCCC2)cc1 | ≤ 4.00 |
| Clc1ccc(/N=N/N2CCCC2)cc1 | < 4.00 |
| FC(F)(F)c1cccc(/N=N/N2CCCC2)c1 | < 4.00 |
| Clc1cccc(/N=N/N2CCCCC2)c1 | < 4.00 |
| Clc1cccc(/N=N/N2CCCC2)c1 | < 4.00 |
| COc1ccc(/N=N/N2CCCC2)cc1 | < 4.05 |

Tested on: MT4
Assay: Cytotoxicity against human MT4 cells after 96 hrs by MTT assay
Format: cell-based
Conditions: mt4, 96 h
Outline: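 Exponentially growing mock-infected MT-4 seeded at 1 × 10^5 cells/mL in RPMI-1640 with 10% FCS, penicillin and streptomycin. Incubated with or without serial compound dilutions at 37 °C, 5% CO2. Viability by MTT after 96 h. CC50 = concentration reducing viability 50%.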

| SMILES | CC50 [µM] |
| --- | --- |
| c1ccc(/N=N/N2CCN(c3ncccn3)CC2)cc1 | 90 |
| CN1CCN(/N=N/c2ccccc2)CC1 | 65 |
| Clc1ccc(/N=N/N2CCCC2)cc1Cl | 75 |
| Clc1ccc(/N=N/N2CCCCC2)cc1 | > 100 |
| c1ccc(/N=N/N2CCCC2)cc1 | > 100 |
| Clc1ccc(/N=N/N2CCCC2)cc1 | > 100 |
| FC(F)(F)c1cccc(/N=N/N2CCCC2)c1 | > 100 |
| c1ccc(N=NNc2ccccc2)cc1 | 47 |
| Clc1cccc(/N=N/N2CCCCC2)c1 | > 100 |
| Clc1cccc(/N=N/N2CCCC2)c1 | > 100 |
| COc1ccc(/N=N/N2CCCC2)cc1 | 68 |

Tested on: not listed separately
Assay: Cytotoxicity against MDBK cells after 48 to 96 hrs by MTT assay
Format: cell-based, Bos taurus
Conditions: cattle, mdbk
Outline: as §1

| SMILES | CC50 [µM] |
| --- | --- |
| c1ccc(/N=N/N2CCN(c3ncccn3)CC2)cc1 | > 100 |
| CN1CCN(/N=N/c2ccccc2)CC1 | > 100 |
| Clc1ccc(/N=N/N2CCCC2)cc1Cl | 70 |
| Clc1ccc(/N=N/N2CCCCC2)cc1 | > 100 |
| c1ccc(/N=N/N2CCCC2)cc1 | > 100 |
| Clc1ccc(/N=N/N2CCCC2)cc1 | > 100 |
| FC(F)(F)c1cccc(/N=N/N2CCCC2)c1 | > 100 |
| c1ccc(N=NNc2ccccc2)cc1 | > 100 |
| Clc1cccc(/N=N/N2CCCCC2)c1 | > 100 |
| Clc1cccc(/N=N/N2CCCC2)c1 | > 100 |
| COc1ccc(/N=N/N2CCCC2)cc1 | 60 |
